The values that follow come from ChEMBL document CHEMBL3227953, “Potential antitumor agents. 30. Mutagenic activity of some 9-anilinoacridines: relationships between structure, mutagenic potential, and antileukemic activity” (J Med Chem, 1979).

A short description of data set [1]: Toxicity in Salmonella typhimurium TA1537 assessed as growth inhibition after 1 hr. It is filed as organism-based. The note with it: salmonella enterica subsp. enterica serovar typhimurium, read-out: D50. The essentials:
(§1)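 Overnight shaken L-broth culture from frozen stock. 0.5 mL culture in L broth (10 mL total) with a range of drug concentrations, from nontoxic to clearly toxic, in 50% ethanol. Shaken at 37 °C for 1 h, centrifuged, resuspended in saline, diluted 1 in 10^4, plated in triplicate on L-broth plates, 37 °C, 2 days. Survival = 100Nt/Nc vs untreated. D50 from linear fit of log survival vs dose.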

Data set [2] has as its system Salmonella typhimurium. The experiment in a line: Mutagenic activity in Salmonella typhimurium TA1537 assessed as mutation frequency at 10^4 times D50 after 1 hr. The format is toxicity, organism-based. To be noted: salmonella enterica subsp. enterica serovar typhimurium. Put shortly: (§2)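 Overnight L-broth culture (0.5 mL) exposed to drug (from 50% ethanol) in 10 mL L broth, 37 °C shaking, 1 h; concentration range from non-toxic to clearly toxic. Cells spun, resuspended in saline, plated in triplicate on minimal plates (1 mM histidine, biotin) and, diluted 1 in 10^4, on L-broth plates; 37 °C, 2 days. D50 interpolated from log % survival vs dose; mutation frequency = 100(MT − MC)/S50, background-corrected.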

A short description of data set [3]: Toxicity in Salmonella typhimurium TA98 assessed as growth inhibition after 1 hr. The note with it: salmonella enterica subsp. enterica serovar typhimurium, read-out: D50. It is filed as organism-based. Put shortly:
as §1

For data set [4], the system named is Salmonella typhimurium. The experiment in a line: Mutagenic activity in Salmonella typhimurium TA100 assessed as mutation frequency at 10^4 times D50 after 1 hr. It is filed as toxicity, organism-based. The note with it: salmonella enterica subsp. enterica serovar typhimurium. Put shortly:
as §2

Data set [5] can be described thus: Toxicity in Salmonella typhimurium TA100 assessed as growth inhibition after 1 hr. The format is organism-based. To be noted: salmonella enterica subsp. enterica serovar typhimurium, read-out: D50. Put shortly: as §1
For data set [6], the system named is Salmonella typhimurium. In words: Mutagenic activity in Salmonella typhimurium TA98 assessed as mutation frequency at 10^4 times D50 after 1 hr. The format is toxicity, organism-based. To be noted: salmonella enterica subsp. enterica serovar typhimurium. Put shortly: as §2

As for `CCCCNc1ccc(Nc2c3ccccc3nc3ccccc23)cc1.Cl`, in data set [1], the GI50 at 1 h amounted to 9.8 µM. Moreover, the “log(M50)” value in data set [2] is 1.
For the molecule `CCCCCS(=O)(=O)Nc1ccc(Nc2c3ccccc3nc3ccccc23)cc1.Cl`, the GI50 at 1 h in data set [1] turned out to be 15.6 µM. For the same molecule, the “log(M50)” value in data set [2] is given as 0.6.
With `CCS(=O)(=O)Nc1ccc(Nc2c3ccccc3nc3c(C(N)=O)cccc23)c(OC)c1.Cl`, the GI50 at 1 h in data set [1] is 467 µM. Besides, the “log(M50)” value in data set [2] was found to be 0.18.
The corresponding values for `COc1cc(NS(C)(=O)=O)ccc1Nc1c2ccccc2nc2c(C(N)=O)cccc12.Cl` are 698 µM and -0.7.
For `CCCS(=O)(=O)Nc1ccc(Nc2c3ccccc3nc3cc(NC(C)=O)ccc23)cc1.CS(=O)(=O)O` the same measures were 114 µM and 0.
As to `CCCCCS(=O)(=O)Nc1ccc(Nc2c3ccccc3nc3c(C(N)=O)cccc23)c(OC)c1.Cl`, the GI50 at 1 h in data set [1] amounted to 466 µM. Besides, the “log(M50)” value in data set [2] is 0.
Take `CCCCCS(=O)(=O)Nc1ccc(Nc2c3ccccc3nc3ccccc23)c(OC)c1.CS(=O)(=O)O`: the GI50 at 1 h in data set [1] came to 21.1 µM. Moreover, the “log(M50)” value in data set [2] worked out at 0.
Consider `CCCS(=O)(=O)Nc1ccc(Nc2c3ccccc3nc3ccccc23)cc1.Cl`, for which the GI50 at 1 h in data set [1] was determined as 50.1 µM. In addition, the “log(M50)” value in data set [2] was found to be 1.67.
For `CC(=O)Nc1ccc2c(Nc3ccc(NS(C)(=O)=O)cc3)c3ccccc3nc2c1.CS(=O)(=O)O`, the GI50 at 1 h in data set [1] came out at 282 µM. Also, in data set [2], the “log(M50)” value is on record as -0.22.
`Br.CNc1ccc(Nc2c3ccccc3nc3ccccc23)cc1`: the GI50 at 1 h in data set [1] stood at 82 µM. For the same molecule, the “log(M50)” value in data set [2] is listed as 2.05.
Take `CCCS(=O)(=O)Nc1ccc(Nc2c3ccccc3nc3c(C(N)=O)cccc23)c(OC)c1.Cl`: the GI50 at 1 h in data set [1] was found to be 642 µM. Moreover, the “log(M50)” value in data set [2] was found to be 0.
For `CS(=O)(=O)Nc1ccc(Nc2c3ccccc3nc3ccccc23)cc1.Cl`, the GI50 at 1 h in data set [3] turned out to be 180 µM; in data set [1], 110 µM; in data set [5] it was 194 µM. For the same molecule, the M50 in data set [4] worked out at 0%; in data set [6], 0%; in data set [2], 127%. Besides, the “log(M50)” value in data set [2] is recorded as 2.1.
Turning to `CCS(=O)(=O)Nc1ccc(Nc2c3ccccc3nc3ccccc23)cc1.Cl`, the GI50 at 1 h in data set [1] was 81.6 µM. Moreover, the “log(M50)” value in data set [2] was determined as 2.
With `CCS(=O)(=O)Nc1ccc(Nc2c3ccccc3nc3cc(NC(C)=O)ccc23)cc1.CS(=O)(=O)O`, the GI50 at 1 h in data set [1] worked out at 221 µM. Further, the “log(M50)” value in data set [2] is recorded as 0.
In the case of `CCS(=O)(=O)Nc1ccc(Nc2c3ccccc3nc3ccccc23)c(OC)c1.CS(=O)(=O)O`, the GI50 at 1 h in data set [1] was 93.2 µM. The “log(M50)” value in data set [2] was -0.3.
For `CCCCCCS(=O)(=O)Nc1ccc(Nc2c3ccccc3nc3ccccc23)cc1.Cl`, the GI50 at 1 h in data set [1] was 9.4 µM. The “log(M50)” value in data set [2] amounted to 0.3.
`CCCCS(=O)(=O)Nc1ccc(Nc2c3ccccc3nc3c(C(N)=O)cccc23)c(OC)c1.Cl`: the GI50 at 1 h in data set [1] stood at 330 µM. For the same molecule, in data set [2], the “log(M50)” value stood at 0.
Consider `CCCS(=O)(=O)Nc1ccc(Nc2c3ccccc3nc3ccccc23)c(OC)c1.CS(=O)(=O)O`, for which the GI50 at 1 h in data set [1] came to 77.6 µM. Besides, the “log(M50)” value in data set [2] is given as -0.7.
Take `CCCCS(=O)(=O)Nc1ccc(Nc2c3ccccc3nc3cc(NC(C)=O)ccc23)cc1.CS(=O)(=O)O`: the GI50 at 1 h in data set [1] turned out to be 148 µM. Also, the “log(M50)” value in data set [2] is given as -0.3.
As for `COc1cccc2c1C(=O)c1c(O)c3c(c(O)c1C2=O)C[C@@](O)(C(C)=O)C[C@@H]3O[C@H]1C[C@H](N)[C@H](O)[C@H](C)O1` [DAUNORUBICIN], the GI50 at 1 h was 13.1 µM in data set [3], 7.4 µM in data set [1] and 11.1 µM in data set [5]. Besides, the M50 in data set [4] was found to be 4.5%; in data set [6] it was 20%; in data set [2] it was 0%. The “log(M50)” value in data set [2] worked out at 0.
Regarding `CCCCCS(=O)(=O)Nc1ccc(Nc2c3ccccc3nc3cc(NC(C)=O)ccc23)cc1.CS(=O)(=O)O`, the GI50 at 1 h in data set [1] is 17.7 µM. In addition, in data set [2], the “log(M50)” value is given as -0.1.
For `CCCCCCNc1ccc(Nc2c3ccccc3nc3ccccc23)cc1.Cl` the same measures were 4.4 µM and -1.
As to `CCCCCCS(=O)(=O)Nc1ccc(Nc2c3ccccc3nc3ccccc23)c(OC)c1.CS(=O)(=O)O`, the GI50 at 1 h in data set [1] was found to be 15.3 µM. Moreover, in data set [2], the “log(M50)” value was determined as 0.
Consider `COc1cccc2c1C(=O)c1c(O)c3c(c(O)c1C2=O)C[C@@](O)(C(=O)CO)C[C@@H]3O[C@H]1C[C@H](N)[C@H](O)[C@H](C)O1` [DOXORUBICIN], for which the values for the GI50 at 1 h in data set [3], in data set [1] and in data set [5] were 6.1 µM, 16.3 µM and 11.3 µM, respectively. Moreover, the M50 turned out to be 0.5% in data set [4], 14% in data set [6] and 0% in data set [2]. Also, the “log(M50)” value in data set [2] was determined as 0.
Turning to `CCCCCCS(=O)(=O)Nc1ccc(Nc2c3ccccc3nc3cc(NC(C)=O)ccc23)cc1.CS(=O)(=O)O`, in data set [1], the GI50 at 1 h is 3.1 µM. Besides, the “log(M50)” value in data set [2] is listed as 0.
On to `CCCNc1ccc(Nc2c3ccccc3nc3ccccc23)cc1.Cl`, for which the GI50 at 1 h in data set [1] was 98.9 µM. For the same molecule, in data set [2], the “log(M50)” value was determined as 1.67.
On to `CCCCS(=O)(=O)Nc1ccc(Nc2c3ccccc3nc3ccccc23)c(OC)c1.CS(=O)(=O)O`, for which the GI50 at 1 h in data set [1] stood at 69.7 µM. Moreover, the “log(M50)” value in data set [2] was 0.
For `CCNc1ccc(Nc2c3ccccc3nc3ccccc23)cc1.Cl` the same measures were 100 µM and 1.88.
Take `CCCCS(=O)(=O)Nc1ccc(Nc2c3ccccc3nc3ccccc23)cc1.Cl`: in data set [1], the GI50 at 1 h is 49.3 µM. Besides, in data set [2], the “log(M50)” value turned out to be 0.78.
